Measured values reported in ChEMBL document CHEMBL1133630, “Chemical synthesis and pharmacology of 6- and 7-hydroxylated 2-carbomethoxy-3-(p-tolyl)tropanes: antagonism of cocaine's locomotor stimulant effects” (J Med Chem, 2000).

Experiments:
[1] = molecular target: T1, Sodium-dependent dopamine transporter (Rattus norvegicus, UniProt P23977); test: Inhibition of high affinity uptake of [3H]dopamine into nerve endings (synaptosomes) prepared from various regions of the rat brain.; format: subcellular
T1 sequence (P23977 whole entry): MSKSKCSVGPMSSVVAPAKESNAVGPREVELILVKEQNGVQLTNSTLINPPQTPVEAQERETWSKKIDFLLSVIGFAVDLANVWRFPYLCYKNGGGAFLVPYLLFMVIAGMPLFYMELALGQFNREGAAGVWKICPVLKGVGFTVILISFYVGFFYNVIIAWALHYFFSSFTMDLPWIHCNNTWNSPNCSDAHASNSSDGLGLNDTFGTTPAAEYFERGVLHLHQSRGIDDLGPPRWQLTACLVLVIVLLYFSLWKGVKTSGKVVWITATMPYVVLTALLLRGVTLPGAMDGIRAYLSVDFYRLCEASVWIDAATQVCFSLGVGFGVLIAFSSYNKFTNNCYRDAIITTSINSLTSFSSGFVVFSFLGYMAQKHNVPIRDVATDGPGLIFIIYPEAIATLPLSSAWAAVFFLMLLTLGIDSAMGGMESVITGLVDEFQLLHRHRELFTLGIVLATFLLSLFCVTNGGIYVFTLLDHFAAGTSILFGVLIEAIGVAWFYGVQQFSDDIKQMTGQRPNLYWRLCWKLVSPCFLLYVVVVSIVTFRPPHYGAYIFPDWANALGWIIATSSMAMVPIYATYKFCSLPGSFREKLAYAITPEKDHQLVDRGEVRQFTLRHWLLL
Summary of the method: (§1)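 Radiolabelled monoamine uptake inhibition. Six drug concentrations, each in triplicate, chosen from preliminary screens to bracket the approximate IC50.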

[2] = molecular target: T1, Sodium-dependent dopamine transporter; test: Inhibition of [3H]mazindol binding to dopamine transporter of rat striatal membranes.; format: cell membranes, Membrane
Rattus norvegicus [3] = species: Rattus norvegicus; test: To inhibit high affinity uptake of [3H]NE into nerve endings (synaptosomes) prepared from various regions of the rat brain.; format: functional; summary of the method: as §1
Rattus norvegicus [4] = species: Rattus norvegicus; test: To inhibit high affinity uptake of [3H]5-HT into nerve endings (synaptosomes) prepared from various regions of the rat brain.; format: functional; summary of the method: as §1
Rattus norvegicus [5] = species: Rattus norvegicus; test: To inhibit high affinity uptake of [3H]dopamine (DA) into nerve endings (synaptosomes) prepared from various regions of the rat brain.; format: functional; summary of the method: as §1

Structure (SMILES)	Ki [1] [nM]	Ki [2] [nM]	Ki (Rattus norvegicus [3]) [nM]	Ki (Rattus norvegicus [4]) [nM]	Ki (Rattus norvegicus [5]) [nM]
COC(=O)[C@H]1C2[C@@H](O)C[C@H](C[C@H]1c1ccc(C)cc1)N2C (stereo in doubt; 14b)	2900	1400	300	> 100000	–
COC(=O)[C@H]1C2[C@@H](O)C[C@H](C[C@H]1c1ccc(C)cc1)N2C (stereo in doubt; 19b)	676	540	–	–	–
COC(=O)[C@@H]1C2C(O)C[C@H](C[C@@H]1c1ccc(C)cc1)N2C (stereo partly drawn)	39.2	25.2	44.7	581	–
COC(=O)[C@H]1C2[C@H](O)C[C@H](C[C@H]1c1ccc(C)cc1)N2C	–	135	60.9	–	–
COC(=O)[C@H]1C2C(O)C[C@H](C[C@@H]1c1ccc(C)cc1)N2C (stereo partly drawn)	5600	2900	1000	3000	–
COC(=O)[C@H]1[C@@H](OC(=O)c2ccccc2)C[C@@H]2CC[C@H]1N2C [COCAINE]	–	–	108	155	–
COC(=O)[C@@H]1C2CC[C@H](C[C@@H]1c1ccccc1)N2C	–	89.4	37.2	173	–
Cc1ccc(C2C[C@H]3CC4OC(=O)C2C4N3C)cc1 (stereo partly drawn)	–	–	–	–	25000
CCCC1C2CC[C@H](C[C@@H]1c1ccc(C)cc1)N2C (stereo partly drawn)	51.8	21	6.3	80.2	–
COC(=O)[C@@H]1C2C[C@H](O)[C@H](C[C@@H]1c1ccc(C)cc1)N2C	–	–	154	6700	–
